Data reported in publication PMC3981972 (Molecular cancer therapeutics, 2014).

Tests used:
[1] = tested on: tumor blood vessels of HT-1080 xenografts; details: previous observations; cited from earlier work
[2] = Mouse plasma clearance of fluorescent probes after intravenous injection; format: in vivo; details: 75 nmol i.v., biexponential fit
Procedure, shortened: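 Nude mice (6–8 weeks) with HT-1080 tumours in dorsal skin window chambers, under 1–2% isoflurane. Vessels labelled with Angiosense-750 or Pacific Blue–dextran. 75 nmol probe in 1:1 dimethylacetamide:solutol plus PBS, sonicated, given by tail-vein catheter during time-lapse intravital imaging (scans every 10 s). Plasma signal taken from intravascular regions of interest and fitted to biexponential decay.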

HT1080 cells = assay: Live cell imaging of subcellular uptake and wash-out kinetics; format: cell-based
Procedure, shortened: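 HT1080 cells grown in DMEM with non-essential amino acids, 10% FBS and 1% penicillin-streptomycin, then imaged live in glass coverslip-bottom dishes on an inverted deconvolution microscope (40x objective, 37°C, 5% CO2). Prewarmed fluorescent probe was added to 1 μM, with images every second. Cells were then washed twice into drug-free medium. Nuclear and nucleolar regions of interest were fitted to uptake and clearance curves.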

[3] = Plasma protein binding by rapid equilibrium dialysis; format: in vitro ADME; details: 10 μM in mouse serum, 37°C, 4 hours
Procedure, shortened: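 Probe equilibrated in mouse serum against PBS on a shaker. Both compartments then adjusted with plasma or PBS to a 50:50 PBS:plasma final matrix to even out fluorescence effects. Fluorescence read on a plate reader to give the bound fraction.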

- Mouse plasma clearance t1/2,alpha [2]: 5.16 min
- Mouse plasma clearance t1/2,beta [2]: 85.7 min
- C0 ([2]; read-out: Mouse plasma clearance C0): 7 µM
- Cellular uptake half-life (HT1080 cells; HT1080 cells, 1 μM): 1.18 min
- Mouse plasma protein binding [3]: 99.23% (+/− 0.11%)
Structure (SMILES): Cc1cc(C)n2c1C=C1C=CC(CCC(=O)N3CCN(C(=O)c4cc(Cc5n[nH]c(=O)c6ccccc56)ccc4F)CC3)=[N+]1[B-]2(F)F [olaparib-BODIPY FL]
- Vascular permeability in tumor vessels versus mouse ear vessels [1]: the same in tumor vessels and mouse ear vessels
- Washing time to remove non-specific ER staining (HT1080 cells; HT1080 cells after 1 μM incubation, washed with fresh media): Within five minutes
